Screens (PubChem BioAssay)
A selection: hits, their analogues and other compounds. The true share with any hit is near 1.8%.
Cneo AK release = causes C. neoformans cell lysis; adenylate kinase release luminescence, 4 h; normalised: neutral wells 0, clomiphene wells 100; lysis activity, % at 15 µM; 360,000 tested, 0.2% active; AID 651654;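 active = mean lysis activity across replicates of at least 80%, whatever share of replicates individually reach that level; inactive = mean lysis activity below 80%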
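read-out = cell lysis signal | test system = log-phase Cryptococcus neoformans yeast cells | input = cells at 5 × 10^6 per mL | medium = fresh YPD growth medium | signal = luminescent adenylate kinase detection reagent | timing = 4 h at 37 °C static, read 1 h later | dosing = single dose | controls = Clomiphene as positive lysis control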
SKN-1 block = blocks SKN-1 activity in C. elegans. AID 624304. C. elegans VP596 Pgst-4::GFP/RFP ratio, acrylamide-induced, 24 h. inhibition, % at 21.8 µM. 360,000 tested, 0.49% active;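 active = interference check ratio from 0.5 to 1.5 plus GFP to RFP signal ratio inhibition reaching or exceeding a fixed threshold, cut at about 30% in these data, passing the limit was not always enough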
MT1-MMP act inh = blocks activation of human MT1-MMP. HT1080 RFP-PRO-GFP cells, GFP/RFP ratio fluorescence, overnight; percent of plate control window, DMSO zero. P50281. GFP/RFP ratio change, % at 20 µM. 360,000 tested, 0.061% active;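 active = GFP/RFP ratio change of at least 30% with cell ATP level not reduced by more than half and red fluorescence within 50% of control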
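Assay system: HT1080 RFP-PRO-GFP cells. Benchmarks: DMSO vehicle wells and RFP-L50D-GFP reporter cell wells. Times: overnight cell settling, then overnight compound exposure, 37 °C, 5% CO2. Compound: 20 µM single dose, 1% DMSO. Read-out basis: GFP/RFP fluorescence ratio.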
hiPSC survival = hiPSC single-cell survival enhancement. survival enhancement, % at 20 µM. 360,000 tested, 0.044% active. ATPlite luminescence; 100% = ROCK inhibitor wells, 0% = DMSO; in the data active = survival enhancement above about 18%;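 note: cells exposed to compounds for 16 hours before the ATP read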
DAGLB inhibitor = blocks human DAGLB lipase activity | Q8NCG7 | HEK293T DAGLB membrane lysate, EnzChek fluorogenic substrate | inhibition, % at 5.17 µM | 340,000 tested, 0.059% active; in the data active = inhibition above about 34%;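 note: 0% = enzyme with vehicle and 100% = wells lacking enzyme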
Target sequence (Q8NCG7 whole entry, looked up): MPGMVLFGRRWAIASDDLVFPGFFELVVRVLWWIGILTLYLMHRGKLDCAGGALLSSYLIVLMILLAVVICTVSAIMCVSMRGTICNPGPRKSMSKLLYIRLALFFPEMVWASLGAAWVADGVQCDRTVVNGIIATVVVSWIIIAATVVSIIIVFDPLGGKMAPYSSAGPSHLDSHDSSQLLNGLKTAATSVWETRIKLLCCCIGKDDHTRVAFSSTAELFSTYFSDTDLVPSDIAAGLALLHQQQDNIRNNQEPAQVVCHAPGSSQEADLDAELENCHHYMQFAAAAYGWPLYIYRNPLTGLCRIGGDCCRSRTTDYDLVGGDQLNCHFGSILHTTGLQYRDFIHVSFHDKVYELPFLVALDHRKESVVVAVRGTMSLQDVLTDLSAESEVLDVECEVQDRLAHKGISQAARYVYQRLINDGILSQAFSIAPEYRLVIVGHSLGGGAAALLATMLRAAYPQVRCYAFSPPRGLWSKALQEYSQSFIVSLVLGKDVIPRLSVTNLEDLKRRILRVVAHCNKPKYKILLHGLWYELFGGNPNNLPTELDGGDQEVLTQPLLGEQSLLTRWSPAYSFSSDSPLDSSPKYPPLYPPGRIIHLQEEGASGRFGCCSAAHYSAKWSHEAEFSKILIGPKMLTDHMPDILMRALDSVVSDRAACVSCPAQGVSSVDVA
Ecoli rRNA inh = selective bacterial rRNA inhibition in E. coli; AID 720706; 350,000 tested, 1.6% active; GFP signal change (wild-type ribosome), % (concentration not given with the values); E. coli WT GFP vs humanized-ribosome RFP mutants, fluorescence, 24 h; stronger effect = lower value; DMSO median 0, no signal -100;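 active = significant combined selectivity score with lowered wild-type GFP, culture density cut under 30%, mutant RFP and density less affected; inactive = any of these conditions unmet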
* hit, by the source's call; . = no result given.

SMILES	Cneo AK release	SKN-1 block	MT1-MMP act inh	hiPSC survival	DAGLB inhibitor	Ecoli rRNA inh
COc1cc(NC(=O)CSCC(=O)Nc2cccc(C(F)(F)F)c2)c(Cl)cc1Cl	-2	5	9	2	-2	-31*
O=C(CSc1nnc(-c2c[nH]c3ccccc23)o1)N1c2ccccc2CCc2ccccc21	0	31	-12	-1	-2	-9
c1ccc(C(c2ccccc2)c2nc(-c3cccnc3)no2)cc1	-7	14	-5	1	-9	-39*
CCOc1cccc(C(=O)Nc2ccc3oc(Cc4ccc(Cl)cc4)nc3c2)c1	-3	-8	10	0	-5	-30*
C[C@@H]1CN([C@@H](C)CO)C(=O)c2cc(-c3ccncc3)cnc2O[C@H]1CN(C)Cc1ccc(F)cc1	0	.	.	.	.	6
CCOC(=O)CSc1nc(C)c2cc(C)c(C)cc2n1	-1	-4	-1	0	-5	.
O=C(C[C@H]1C=C[C@H](NC(=O)CN2CCOCC2)[C@H](CO)O1)NCc1cccc(F)c1	-2	.	.	.	.	-2
COc1c(C(=O)Nc2nccs2)ccc2ccccc12	-7	55*	1	0	-3	-13
C[C@@H]1CCCCO[C@@H](CN(C)CC2CCCCC2)[C@@H](C)CN([C@@H](C)CO)C(=O)c2cc(NS(=O)(=O)c3ccccc3)ccc2O1	80*	.	.	.	.	1
C[C@@H]1CN([C@H](C)CO)C(=O)c2c(c3ccccc3n2C)-c2ccccc2CO[C@H]1CN(C)S(=O)(=O)c1cccs1	90*	.	.	.	.	-3
Cn1ncc(C#N)c1/N=C/N1CCCC1	-1	42*	1	1	-1	.
CO[C@@H]1CN(C)C(=O)c2cc(NC(=O)c3cc(C)on3)ccc2OC[C@H](C)N(CC2CC2)C[C@@H]1C	-3	.	.	.	.	2
C[C@H](CO)N1C[C@H](C)[C@H](CN(C)C(=O)NC2CCCCC2)OCCCC[C@H](C)Oc2ccc(NS(=O)(=O)c3cn(C)cn3)cc2C1=O	90*	.	.	.	.	0
CN(C)CCCN(C(=O)COc1ccc(Cl)cc1)c1nc2c(F)cccc2s1	.	-2	-1	-1	-4	5
CN1CCCN(c2ncnc3scc(-c4ccc(F)cc4)c23)CC1	.	13	-14	3	-5	-6
COC(=O)c1ccc2c(c1)C(C)(C)C(/C=C/c1ccccc1O)=[N+]2C	.	87	93	1	2	.
Cc1c(NC(=O)/C(C#N)=C/c2ccc(-c3ccc(Cl)c(Cl)c3)o2)c(=O)n(-c2ccccc2)n1C	.	46*	-3	1	8	-3
C[C@H]1CN([C@@H](C)CO)C(=O)Cc2cc(NC(=O)C3CC3)ccc2O[C@H]1CN(C)C(=O)Nc1cccc2ccccc12	.	.	.	.	.	0
CCOc1ccc2oc(C(=O)N(C)CC(=O)Nc3ccc(OCC)c(OCC)c3)c(C)c2c1	0	0	-2	0	-3	-28*
COC(=O)C[C@H]1CC[C@@H]2[C@H](COC[C@H](O)CN2C(=O)Nc2cccc(F)c2)O1	-5	.	.	.	.	-30
N#Cc1cncc(C#Cc2ccccc2)c1	.	61*	-4	1	-5	14
CC(C)C#Cc1ccc2c(c1)O[C@@H](CN(C)C(=O)c1cccc(F)c1)[C@@H](C)CN([C@H](C)CO)S2(=O)=O	1	.	.	.	.	0
CN(CCOc1ccc(-c2ccn(S(=O)(=O)c3ccc(Cl)cc3)n2)cc1)c1ccccn1	4	10	-3	3	-9	.
O=C(NCc1ccc(Cl)cc1)C1CCN(c2nnc(N3CCCC3=O)s2)CC1	0	37*	2	0	0	3
CN(C)C(=O)C[C@H]1CC[C@@H]2[C@H](COC[C@H](O)CN2C(=O)C2CC2)O1	2	.	.	.	.	0
